# Assay outcomes deposited in PubChem by Broad Institute.
# An excerpt weighted towards active compounds, which were near 2.1% of everything screened.
# FGF22 binding – shifts melting point of recombinant human FGF22. recombinant FGF22 thermal shift, SYPRO orange fluorescence; percent of sucrose octasulfate shift, DMSO zero. activity (Tm shift, normalised), % at 9.99 µM. hit rate 1.5% among 340,000;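 active means mean Tm shift, scaled 0 neutral to 100 positive control, at about 1.3% or above, every replicate too, limit read from the data; inconclusive means no clear call, values can overlap the other calls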
# Target sequence (Q9HCT0 whole entry, looked up): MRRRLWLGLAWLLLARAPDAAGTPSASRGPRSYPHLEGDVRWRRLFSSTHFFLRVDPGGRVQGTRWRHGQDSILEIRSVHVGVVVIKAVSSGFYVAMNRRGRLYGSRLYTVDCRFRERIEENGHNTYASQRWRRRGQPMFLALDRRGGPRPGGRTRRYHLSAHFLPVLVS
# ARNT TACC3 PPI – disruptors of human ARNT/TACC3 interaction | AlphaScreen His-ARNT PAS-B/GST-TACC3 binding, luminescence; TACC3 fragment carries E629A point mutation | Q9Y6A5 | inhibition, % at 9.99 µM | hit rate 0.66% among 390,000;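 active means mean inhibition of replicates at least 50% and at least half of replicates each reaching 50%; inconclusive means half or more replicates reach 50% but mean below 50%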;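 further: 0% = complete ARNT plus TACC3 wells and 100% = ARNT alone without TACC3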
# ERp5 block – inhibitors of human ERp5; Q15084; ERp5 insulin aggregation, absorbance 650 nm, 90 min; inhibition, % at 9.99 µM; hit rate 0.05% among 350,000; AID 651711;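 active means mean replicate inhibition above about 25%, with every replicate also reaching it, limit read from the data, passing the limit was not always enough; inconclusive means only one of those two criteria met; inactive means neither criterion met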
# PDI turbidity – PDI (human) enzyme inhibition | P07237 | PDI insulin aggregation turbidity, A650, 90 min | inhibition, % at 10 µM | hit rate 0.052% among 350,000 | AID 588391;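 active means mean inhibition across replicates of 30% or more, whatever share of single replicates reach that level; inconclusive means mean inhibition below 30% while every single replicate reaches 30%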
# Target sequence (P07237 whole entry, looked up): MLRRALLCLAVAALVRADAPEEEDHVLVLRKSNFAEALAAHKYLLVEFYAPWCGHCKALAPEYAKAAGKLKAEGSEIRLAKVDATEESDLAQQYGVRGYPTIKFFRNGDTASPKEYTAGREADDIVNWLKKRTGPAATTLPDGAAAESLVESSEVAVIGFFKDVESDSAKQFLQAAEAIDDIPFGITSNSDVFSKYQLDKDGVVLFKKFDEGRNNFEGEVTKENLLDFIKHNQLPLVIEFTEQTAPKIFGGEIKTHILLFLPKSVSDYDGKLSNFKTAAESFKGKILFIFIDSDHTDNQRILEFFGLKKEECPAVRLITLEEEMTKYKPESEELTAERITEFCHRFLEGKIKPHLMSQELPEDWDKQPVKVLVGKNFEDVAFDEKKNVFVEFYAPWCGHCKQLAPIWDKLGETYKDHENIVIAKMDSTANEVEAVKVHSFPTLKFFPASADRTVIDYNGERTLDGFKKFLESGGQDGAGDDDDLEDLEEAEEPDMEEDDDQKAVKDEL
# AF4-AF9 inh – blocks AF4 peptide binding to human AF9 | P42568 | hit rate 0.47% among 350,000 | AlphaScreen, biotin-AF4 peptide binding to FLAG-AF9 | inhibition, % at 10 µM;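 active means every replicate reaching a set inhibition limit, whatever the replicate mean, cut at about 25% in these data; inconclusive means mean inhibition reaches that limit but some replicates miss it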;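 further: 0% = plate neutral control median and 100% = total signal loss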
# FN deposit inh – fibronectin deposition inhibition | AH1F fibroblasts, Alexa488-fibronectin deposition fluorescence, overnight | inhibition, % at 12.6 µM | hit rate 0.086% among 350,000 | AID 743247;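 active means mean inhibition across replicates of 30% or more, regardless of how many single replicates reach that level; inconclusive means mean under 30% yet at least half of replicates reach 30%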;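 further: positive control wells lacked labelled fibronectin entirely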
#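 Material: AH1F fibroblasts assembling fluorescent fibronectin matrix; amount: 10000 AH1F cells/well; medium: DMEM, 2% serum; reagent: Alexa488-fibronectin, 24 nM final in well; dosing: single compound dose, delivered by pin transfer; incubation: 1 h adhesion, overnight exposure; detection: fluorescence after three HBSS washes, excitation 485 nm, emission 525 nm; measure: fibronectin deposition inhibition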
# ARNT Alpha ctr – AlphaScreen artifact in ARNT/TACC3 counter-screen; shares compounds with ARNT TACC3 PPI; His-ARNT PASB-GST AlphaScreen artifact counter-screen, luminescence; AC50, µM (highest dose often 68 µM), for the others: at the highest dose activity change, negative = signal decrease; hit rate 50% among 1,200;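 active means every separate test run was called active for a drop in luminescence, with AC50 within twice the top valid dose, actives reach about 71 µM in these data; inconclusive means the separate test runs disagree in their calls; inactive means all runs inactive, including signal change in the wrong direction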
# An asterisk follows results filed as active; ? = inconclusive; . = no result shown; + = active, no number; [ ] = dose if it differs, or a comment.
SMILES,FGF22 binding,ARNT TACC3 PPI,ERp5 block,PDI turbidity,AF4-AF9 inh,FN deposit inh,ARNT Alpha ctr
Cc1ccc2nc(-c3ccccn3)[nH]c2c1,0.1,38.8*,3.4,-20.4,3.4,-5.7,-15.3%
O=C(NC(=S)Nc1ccc(Cc2ccncc2)cc1)c1ccccc1Cl,.,-1.5,.,3.9,.,-1.9,.
COC(=O)c1ccc(C(=O)O)nc1,-0.2,52.6*,-2.1,-4.4,2.0,-5.3,-15.0%
O=C(NCCCN1CCOCC1)[C@@H]1[C@@H](CO)[C@@H]2Cn3c(cccc3=O)[C@H]1N2C(=O)C1CCCC1,0.3,.,6.0,.,1.6,.,.
CN(C)CC(=O)Nc1ccc2c(c1)[C@@H]1C[C@@H](CC(=O)NCc3ccccc3)O[C@@H](CO)[C@@H]1O2,0.0,-5.4,2.1,.,-1.4,3.8,.
Cc1cccc(C(=O)Nc2nnc(-c3ccncc3)o2)c1,-0.3,61.6*,4.4,5.4,-11.3,-4.9,-27.2%
COc1ccc(-c2nc(C#N)c(N3CCCCC3)o2)cc1,-0.4,53.7*,-0.7,6.4,4.1,-6.8,70.9µM*
O=C(Nc1ccc(N2CCOCC2)cc1)c1cccc(S(=O)(=O)N2CCCCC2)c1,.,-7.1,.,-4.2,.,.,.
O=C(O)C1C2CCC(CC2)C1C(=O)O (stereo not given),-0.1,-1.5,8.3,-3.3,-1.4,-9.6,.
O=C(CC(NCc1ccccn1)C(=O)O)Nc1ccccc1Cl (stereo not given),0.1,51.1*,6.1,7.3,-3.3,-2.1,13.5µM*
C[C@@H]1CN([C@H](C)CO)C(=O)c2cc(NC(=O)C3CC3)ccc2O[C@@H]1CN(C)C(=O)Nc1ccc(F)cc1,0.2,-3.9,-3.1,.,0.1,.,.
O=C(C1=C(O)C(=O)N(Cc2ccccc2)C1c1ccncc1)c1ccco1 (stereo not given),.,21.0*,.,-9.0,.,.,-3.3%
C[C@@H]1CN([C@@H](C)CO)C(=O)c2cc(NC(=O)Nc3ccccc3)ccc2O[C@@H](C)CCCCO[C@@H]1CN(C)C(=O)Nc1ccccc1,.,.,.,.,.,10.9,.
CC(C)(CNC(=O)/C=C/c1ccc(F)cc1)CNC(=O)/C=C/c1ccc(F)cc1,.,-1.8,.,11.2,.,.,.
C[C@H]1CCCCO[C@@H](CN(C)C(=O)NC2CCCCC2)[C@@H](C)CN([C@@H](C)CO)C(=O)c2cc(NC(=O)CCC(F)(F)F)ccc2O1,-0.4,-5.8,-1.7,.,0.6,.,.
O=C1N[C@H](Cc2ccccc2)COCc2cn(nn2)CC[C@@H]1Cc1cccc(Cl)c1,.,.,.,.,.,-10.2,.
O=C(Nc1nnc(-c2cccs2)o1)c1ccco1,0.1,51.1*,3.5,-6.7,9.1,6.7,-19.8%
O=C(C[C@@H]1C[C@@H]2c3cc(NC(=O)C4CCOCC4)ccc3O[C@@H]2[C@H](CO)O1)NCc1cccnc1,-0.4,54.7*,-6.5,.,0.9,-7.7,2.9%[42 µM]
COCCNC(=O)C[C@@H]1C[C@H]2c3cc(NC(=O)C4CCOCC4)ccc3O[C@H]2[C@H](CO)O1,0.0,+,1.9,.,-0.3,0.7,-7.2%[38 µM]
CCCNC(=O)Nc1ccc2c(c1)C(=O)N(C)[C@H]1CC[C@H](CC(=O)NC3CCC3)O[C@@H]1CO2,-0.3,-14.5,-0.5,.,-0.6,-28.1,.
C[C@H](CO)N1C[C@H](C)[C@@H](CN(C)C(=O)Cc2ccccc2)Oc2cc(C#Cc3ccccc3F)ccc2S1(=O)=O,0.0,11.2,0.2,.,-6.9,.,.
COc1ccc2c3c([nH]c2c1)[C@H](CO)N(C(=O)C1CC1)CC31CN(C)C1,-0.3,.,-3.9,.,1.3,.,.
Cc1cccc(C(=O)Nc2nnc(-c3ccco3)o2)c1,0.0,56.2*,-1.7,5.4,5.1,1.9,-35.5%
CCC(=O)N[C@@H]1C=C[C@H](CC(=O)NCc2ccccc2OC)O[C@@H]1CO,0.4,.,0.0,.,-3.3,.,.
CC(=O)NC(c1ccc(Cl)cc1Cl)c1ccc2cccnc2c1O (stereo not given),-0.4,66.3*,0.6,0.3,7.9,20.7,21.5µM*
SMILES,FGF22 binding,ARNT TACC3 PPI,ERp5 block,PDI turbidity,AF4-AF9 inh,FN deposit inh,ARNT Alpha ctr
COc1ccc(C(=O)Nc2nc(-c3ccccn3)cs2)cc1S(=O)(=O)N1CCOCC1,0.5,61.6*,6.8,6.7,-10.7,2.8,9.69µM*
COC(=O)C[C@@H]1C[C@H]2c3cc(N(C)C)ccc3O[C@H]2[C@@H](CO)O1,-1.1,67.4*,5.2,.,-6.2,-19.6,-4.9%[42 µM]
COc1ccccc1OCc1nc(C#N)c(NCCCn2ccnc2)o1,0.1,33.5*,1.3,7.0,3.8,7.6,-10.4%
CNc1nc(C(=O)O)nc(N2CCOCC2)n1,-0.1,56.4*,3.2,-6.0,1.1,.,-31.5%
COc1ccc(S(=O)(=O)Nc2ccc3c(c2)C(=O)N([C@H](C)CO)C[C@@H](C)[C@H](CN(C)C)OCCCC[C@@H](C)O3)cc1,-0.4,-2.1,2.8,.,-0.6,-14.5,.
O=C(Nc1ccccc1C(=O)Nc1ccccc1C(=O)O)c1ccccc1,0.4,73.9*,1.0,9.9,-1.7,-2.7,26.2µM*
c1ccc(CNc2nc(-c3ccccn3)nnc2-c2ccccc2)cc1,.,.,.,.,.,.,0.786µM*
COc1ccc(C(=O)Cc2ccc(OC)c(OC)c2)cc1,.,-1.6,.,-4.2,.,-1.0,.
Nc1nc(SCc2nc(-c3ccccc3)no2)[nH]c(=O)c1-c1ccccc1,0.0,.,-2.2,-3.3,4.4,.,.
COc1ccc(S(=O)(=O)N[C@@H]2C=C[C@H](CC(=O)N3CCc4ccccc4C3)O[C@H]2CO)cc1,0.0,-0.4,0.9,.,-1.3,2.5,.
CC1(C)Cc2c(sc(NC(=O)c3ccco3)c2C(=O)O)CO1,0.0,-0.5,2.8,-3.5,0.0,.,.
C[C@@H]1CN([C@@H](C)CO)C(=O)c2cc(C#C[C@@H](C)O)cnc2O[C@@H]1CN(C)Cc1cccc(F)c1,0.0,5.4,12.5,.,-1.6,-9.5,.
CCC(=O)N1[C@@H](CO)[C@@H](c2ccc(-c3ccccc3)cc2)[C@@H]1CN(C)C(C)=O,.,4.0,.,.,.,-4.0,.
